Measurements: ChEMBL document CHEMBL1122780, “Trequinsin, a potent new antihypertensive vasodilator in the series of 2-(arylimino)-3-alkyl-9,10-dimethoxy-3,4,6,7-tetrahydro-2H-py rim ido [6,1-a]isoquinolin-4-ones” (J Med Chem, 1984)

Legend:
Felis catus [1] = test: Dose estimated to produce 25 mm Hg fall in mean systemic blood pressure of anesthetized cat at 10 min after administration; format: functional
Rattus norvegicus [2] = test: Difference in systolic blood pressure of SH rats observed prior to the first application and 2 hr after the fifth application at the oral dose of 5 mg/kg was expressed as Delta BP; format: functional, Artery
Summary of the method: (§1)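 Male spontaneously hypertensive rats (Wistar–Okamoto, 250–300 g, 12–16 weeks), conscious. Dosed orally once daily for 5 days in 0.9% NaCl or 0.5% carboxymethylcellulose (10 mL/kg); vehicle control group. Rats warmed at 37–38 °C for 10 min, then systolic pressure taken by tail-cuff (piezoelectric pulse detection). ΔBP = pre-first-dose minus 2 h after fifth dose; mean ± SEM, six animals.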

Rattus norvegicus [3] = test: Difference in systolic blood pressure of SH rats observed prior to the first application and 2 hr after the fifth application at the oral dose of 25 mg/kg was expressed as Delta BP; format: functional, Artery; summary of the method: as §1
[4] = Compound was tested for toxicity in mice after intraperitoneal administration; format: organism-based; details: mouse, in vivo, ip
Summary of the method: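 Mice (18–22 g), either sex. Compound dissolved in distilled water or suspended in 0.5% (carboxymethyl)cellulose and given ip at 10, 30, 100, 300 and 1000 mg/kg, 1 mL/100 g body weight. Animals observed for 48 h; approximate LD50 calculated by the Campbell and Richter method.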

Felis catus [5] = test: Blood pressure lowering activity in anesthetized cats after intravenous administration of […] of compound; format: functional
Rattus norvegicus [6] = test: Difference in systolic blood pressure of SH rats observed prior to the first application and 2 hr after the fifth application at the oral dose of 10 mg/kg was expressed as Delta BP; format: functional, Artery; summary of the method: as §1
Rattus norvegicus [7] = test: Delta BP refers to difference in systolic blood pressure of SH rats observed prior to the first application and 2 hr after the fifth application at the oral dose of 3 mg/kg; format: functional, Artery; summary of the method: as §1

CCCCN(c1cc2n(c(=O)n1)CCc1cc(OC)c(OC)cc1-2)c1c(C)cc(C)cc1C
ED25 (Felis catus [1]): 0.08 mg/kg

COc1cc2c(cc1OC)-c1cc(N(c3c(C)cc(C)cc3C)C(C)C)nc(=O)n1CC2
ED25 (Felis catus [1]): 0.5 mg/kg | Delta blood pressure (Rattus norvegicus [2]): -37 mmHg

COc1cc2c(cc1OC)-c1cc(Nc3c(F)cccc3F)nc(=O)n1CC2
ED25 (Felis catus [1]): 3.5 mg/kg | Delta blood pressure (Rattus norvegicus [3]): 0 mmHg

CCc1cccc(C(C)C)c1Nc1cc2n(c(=O)n1)CCc1cc(OC)c(OC)cc1-2.Cl
ED25 (Felis catus [1]): 3 mg/kg

COc1cc2c(cc1OC)-c1cc(Nc3ccccc3Cl)nc(=O)n1CC2.Cl
ED25 (Felis catus [1]): 1.4 mg/kg | Delta blood pressure (Rattus norvegicus [3]): 0 mmHg

COc1cc2c(cc1OC)-c1cc(Nc3c(C)cccc3C(C)(C)C)nc(=O)n1CC2.Cl
ED25 (Felis catus [1]): 1.8 mg/kg | Delta blood pressure (Rattus norvegicus [3]): 0 mmHg

COc1cc2c(cc1OC)-c1cc(Nc3ccc(C)cc3C)nc(=O)n1CC2
ED25 (Felis catus [1]): 1 mg/kg | Delta blood pressure (Rattus norvegicus [3]): -41 mmHg

CCOc1ccccc1Nc1cc2n(c(=O)n1)CCc1cc(OC)c(OC)cc1-2.Cl
ED25 (Felis catus [1]): 1.2 mg/kg | Delta blood pressure (Rattus norvegicus [3]): -27 mmHg

COc1cc2c(cc1OC)-c1cc(=Nc3c(Cl)cc(Cl)cc3Cl)n(C)c(=O)n1CC2
ED25 (Felis catus [1]): 3 mg/kg | Delta blood pressure (Rattus norvegicus [3]): -21 mmHg

COc1cc2c(cc1OC)-c1cc(N(C)c3c(C)cc(C)cc3C)nc(=O)n1CC2.Cl
LD50 [4]: 27 mg/kg | ED25 (Felis catus [1]): 0.03 mg/kg | ED25 (Felis catus [5]): 0.03 mg/kg | Delta blood pressure (Rattus norvegicus [2]): -45 mmHg

COc1cc2c(cc1OC)-c1cc(=Nc3c(C)cc(C)cc3C)n(C(C)C)c(=O)n1CC2
ED25 (Felis catus [1]): 0.1 mg/kg | Delta blood pressure (Rattus norvegicus [6]): -34 mmHg

COc1cc2c(cc1OC)-c1cc(N(CP(C)(C)=O)c3c(F)cccc3F)nc(=O)n1CC2
ED25 (Felis catus [1]): 2.4 mg/kg | Delta blood pressure (Rattus norvegicus [3]): 0 mmHg

COc1cc2c(cc1OC)-c1cc(Nc3c(Cl)cc(Cl)cc3Cl)nc(=O)n1CC2.Cl
ED25 (Felis catus [1]): 0.5 mg/kg

COc1cc2c(cc1OC)-c1cc(=Nc3c(C)cc(C)cc3C)n(CP(C)(C)=O)c(=O)n1CC2.Cl
LD50 [4]: 65 mg/kg | ED25 (Felis catus [1]): 0.1 mg/kg | ED25 (Felis catus [5]): 0.5 mg/kg | Delta blood pressure (Rattus norvegicus [2]): -33 mmHg

COc1cc2c(cc1OC)-c1cc(Nc3c(C)cccc3C(C)C)nc(=O)n1CC2.Cl
ED25 (Felis catus [1]): 2.2 mg/kg

COc1cc2c(cc1OC)-c1cc(Nc3cc(C)cc(C)c3)nc(=O)n1CC2
ED25 (Felis catus [1]): 3 mg/kg

COc1cc2c(cc1OC)-c1cc(Nc3ccc(Cl)cc3)nc(=O)n1CC2
ED25 (Felis catus [1]): 50 mg/kg

CCN(c1cc2n(c(=O)n1)CCc1cc(OC)c(OC)cc1-2)c1c(C)cc(C)cc1C
LD50 [4]: 65 mg/kg | ED25 (Felis catus [1]): 0.025 mg/kg | Delta blood pressure (Rattus norvegicus [7]): -13 mmHg | ED25 (Felis catus [5]): 0.1 mg/kg

COc1cc(Nc2cc3n(c(=O)n2)CCc2cc(OC)c(OC)cc2-3)cc(OC)c1.Cl
ED25 (Felis catus [1]): 3.4 mg/kg

Nc1cc(N2CCCCC2)nc(N)[n+]1[O-] [MINOXIDIL]
ED25 (Felis catus [1]): 1.2 mg/kg | Delta blood pressure (Rattus norvegicus [2]): -51.2 mmHg

COc1cc2c(cc1OC)-c1cc(Nc3c(Cl)cccc3Cl)nc(=O)n1CC2
ED25 (Felis catus [1]): 2 mg/kg

COc1cc2c(cc1OC)-c1cc(N(C(C)=O)c3c(C)cc(C)cc3C)nc(=O)n1CC2
LD50 [4]: 825 mg/kg | ED25 (Felis catus [1]): 0.25 mg/kg | ED25 (Felis catus [5]): 0.25 mg/kg | Delta blood pressure (Rattus norvegicus [6]): -24 mmHg

CCc1cccc(C(C)CC)c1N=c1cc2n(c(=O)n1C)CCc1cc(OC)c(OC)cc1-2.Cl (centres undefined)
ED25 (Felis catus [1]): 3.5 mg/kg | Delta blood pressure (Rattus norvegicus [3]): -20 mmHg

COc1cc2c(cc1OC)-c1cc(=Nc3c(F)cccc3F)n(CP(C)(C)=O)c(=O)n1CC2.Cl
ED25 (Felis catus [1]): 0.4 mg/kg | Delta blood pressure (Rattus norvegicus [3]): 0 mmHg

COc1cc2c(cc1OC)-c1cc(Nc3cccc(C(F)(F)F)c3)nc(=O)n1CC2
ED25 (Felis catus [1]): 2 mg/kg

COc1cc2c(cc1OC)-c1cc(Nc3ccccc3C(=O)O)nc(=O)n1CC2
ED25 (Felis catus [1]): 50 mg/kg

COc1cc2c(cc1OC)-c1cc(=Nc3c(C)cccc3C(C)C)n(C)c(=O)n1CC2.Cl
ED25 (Felis catus [1]): 1 mg/kg | Delta blood pressure (Rattus norvegicus [2]): 0 mmHg

COc1cc2c(cc1OC)-c1cc(Nc3ccc(Cl)cc3Cl)nc(=O)n1CC2
ED25 (Felis catus [1]): 1 mg/kg | Delta blood pressure (Rattus norvegicus [3]): 0 mmHg

COc1cc2c(cc1OC)-c1cc(Nc3cc(OC)c(OC)c(OC)c3)nc(=O)n1CC2.Cl
ED25 (Felis catus [1]): 0.8 mg/kg

CCOc1ccc(Nc2cc3n(c(=O)n2)CCc2cc(OC)c(OC)cc2-3)cc1.Cl
ED25 (Felis catus [1]): 50 mg/kg

COc1cc2c(cc1OC)-c1cc(Nc3ccc(C)c(Cl)c3Cl)nc(=O)n1CC2.Cl
ED25 (Felis catus [1]): 5 mg/kg | Delta blood pressure (Rattus norvegicus [3]): -19 mmHg

N/N=c1\[nH][nH]/c(=N\N)c2ccccc12 [DIHYDRALAZINE]
ED25 (Felis catus [1]): 1 mg/kg | Delta blood pressure (Rattus norvegicus [2]): -60 mmHg

CCc1ccccc1Nc1cc2n(c(=O)n1)CCc1cc(OC)c(OC)cc1-2
ED25 (Felis catus [1]): 10 mg/kg

COc1cc2c(cc1OC)-c1cc(Nc3ccc(O)cc3)nc(=O)n1CC2
ED25 (Felis catus [1]): 10 mg/kg

COc1cc2c(cc1OC)-c1cc(=Nc3c(C)cccc3C)n(C)c(=O)n1CC2
ED25 (Felis catus [1]): 3.5 mg/kg

CCn1c(=Nc2c(C)cc(C)cc2C)cc2n(c1=O)CCc1cc(OC)c(OC)cc1-2.Cl
LD50 [4]: 65 mg/kg | ED25 (Felis catus [1]): 0.1 mg/kg | ED25 (Felis catus [5]): 0.025 mg/kg | Delta blood pressure (Rattus norvegicus [2]): -20 mmHg

COc1cc2c(cc1OC)-c1cc(Nc3ccc(C)c(C)c3)nc(=O)n1CC2
ED25 (Felis catus [1]): 10 mg/kg

COc1ccc(OC)c(Nc2cc3n(c(=O)n2)CCc2cc(OC)c(OC)cc2-3)c1
ED25 (Felis catus [1]): 50 mg/kg

COc1cc2c(cc1OC)-c1cc(Nc3c(C)cc(C)cc3C)nc(=O)n1CC2.Cl
LD50 [4]: 82.5 mg/kg | ED25 (Felis catus [1]): 0.2 mg/kg | ED25 (Felis catus [5]): 0.2 mg/kg | Delta blood pressure (Rattus norvegicus [2]): -37 mmHg

COc1cc2c(cc1OC)-c1cc(=Nc3c(F)cccc3F)n(C)c(=O)n1CC2
ED25 (Felis catus [1]): 0.5 mg/kg | Delta blood pressure (Rattus norvegicus [6]): 0 mmHg

COc1cc2c(cc1OC)-c1cc(Nc3ccc(C)c(N)c3)nc(=O)n1CC2
ED25 (Felis catus [1]): 2.4 mg/kg

COc1cc2c(cc1OC)-c1cc(=Nc3ccc(C)cc3C)n(C)c(=O)n1CC2.Cl
ED25 (Felis catus [1]): 10 mg/kg

COc1cc2c(cc1OC)-c1cc(Nc3c(C)cccc3C)nc(=O)n1CC2
ED25 (Felis catus [1]): 0.1 mg/kg | Delta blood pressure (Rattus norvegicus [2]): -27 mmHg
